# LEDGF integ inh – blocks HIV-1 LEDGF/p75-dependent DNA integration. TR-FRET IN-LEDGF/p75 DNA integration, Eu/Cy5. inhibition, % at 3.7 µM. hit rate 0.64% among 370,000;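 active = inhibition above the screen-wide mean plus 3 SD, cut at about 13% in these data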;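 also: signal is the Cy5 over europium emission ratio at 671 and 618 nm; 0% = plate median of compound wells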
# MBD2 inh – MBD2-methylated oligo binding inhibition | TR-FRET, MBD2 binding to methylated oligonucleotide | inhibition, % at 4.4 µM | hit rate 0.31% among 370,000; in the data active = inhibition above about 13%
# Rin1 Abl inh – inhibitors of human Rin1-Abl protein interaction; hit rate 0.4% among 360,000; TR-FRET Rin1/Abl binding, biochemical; inhibition, % at 7.35 µM; AID 588664; in the data active = inhibition above about 5%, passing the limit was not always enough
# UHRF1 binding – blocks human UHRF1 binding to methylated DNA; Q96T88; UHRF1 binding to methylated oligo, TR-FRET; inhibition, % at 4.4 µM; hit rate 0.75% among 370,000; in the data active = inhibition above about 21%;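 also: UHRF1 SRA domain binding a hemimethylated CpG hairpin DNA probe; 0% = median of test compound wells and 100% = reference inhibitor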
# TDP2 inh – TDP2 (human) inhibition, absorbance primary screen; recombinant TDP2, T5PNP hydrolysis, p-nitrophenol absorbance 415 nm; AID 720702; inhibition, % at 12.8 µM; O95551; hit rate 0.34% among 370,000;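 active = inhibition above the mean of all tested compounds plus 3 SD, set per campaign, cut at about 25% in these data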;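 also: 0% = DMSO with enzyme and 100% = buffer with substrate but no TDP2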
#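 Evaluation: % inhibition relative to enzyme-containing and enzyme-free wells. Material: recombinant human TDP2. Benchmarks: enzyme-free and DMSO wells. Timing: enzyme reaction with compound for 2 h at 37 °C. Compound dosing: 12.8 µM only. Measured by: p-Nitrophenol epi absorbance. Reagent: T5PNP substrate at 5 mM, a TopII-DNA adduct mimic. Replication: single well per compound.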
# Starred values were filed as active, the others as inactive; . = not tested or not shown. A selection: hits, their analogues and other compounds. The true share with any hit is near 1.9%.
SMILES,LEDGF integ inh,MBD2 inh,Rin1 Abl inh,UHRF1 binding,TDP2 inh
C=C1C2(C(=O)NCc3ccco3)CCC(C2)C1(C)C (configuration not stated),10,3,0,22*,-4
O=C(NCCCn1ccnc1)/C(=C/c1ccccc1)NC(=O)c1ccccc1,-4,7,5,25*,2
Oc1ccccc1Oc1ncc(Br)c(Cl)n1,1,8,0,22*,24
N=c1c(S(=O)(=O)c2ccccc2)cc2c(=O)n3ccccc3nc2n1Cc1ccco1,8,-5,-3,-2,-6
CCN(C[C@H]1N[C@@](CC)(C(=O)OC)[C@H]2C(=O)N(Cc3ccccc3)C(=O)[C@@H]12)C(=O)Nc1ccc(OC)cc1,-1,7,-3,3,4
COc1ccc(Cl)cc1NC(=O)CSc1nnc(CNC(=O)c2ccco2)o1,-4,0,4,22*,-4
O=C(NCCc1ccc(Cl)cc1)C1CCC(=O)N(C2CCCCCC2)C1 (configuration not stated),1,-4,2,-1,16
CCc1cccc(OCC(=O)Nc2ccc(S(=O)(=O)Nc3ccccn3)cc2)c1,3,-2,3,79*,3
Cc1ccc(-c2nn(-c3ccccc3)cc2/C=C/C(=O)Nc2nccs2)cc1,-2,2,1,2,1
COc1cccc(CNC(=O)C2C3C=CC4(CN(Cc5ccccc5)C(=O)C24)O3)c1OC (configuration not stated),-4,6,.,4,0
O=C(Nc1nccs1)[C@@H]1CCCN1S(=O)(=O)c1ccccc1F,3,-1,1,3,-4
CCCN(CCO)CCCc1ccccc1,89*,1,1,-1,3
C[C@H]1[C@H](NC(=O)C(=NOC(C)(C)C(=O)O)c2csc(N)n2)C(=O)N1S(=O)(=O)O,-2,2,-2,25*,5
O=C(N[C@@H](Cc1ccccc1)C(=O)N1CCC2CCN(S(=O)(=O)c3ccccc3)CC21)[C@@H]1CCCN1 (some centres not stated),-1,3,.,1,0
Cc1cc2c(cc1C)C(=O)CCC2,2,1,2,24*,5
CC(C)(C)c1ccc(C(=O)Nc2cc(Cl)c(F)cc2C(=O)O)cc1,-5,-3,.,2,8
COc1cc(/C=N/NC(=O)c2nnn(-c3nonc3N)c2C(C)C)ccc1OCc1ccc(F)cc1,3,10,-2,21*,-1
CC(O)c1nc2ccccc2n1CCCc1ccccc1 (configuration not stated),-4,0,1,0,-7
Cc1ccc(C2=CCN(C)C(=O)N2c2ccc([N+](=O)[O-])cc2)cc1,-3,0,.,-1,-1
CC1CCN(S(=O)(=O)c2ccc(C(=O)N3CCCC3C(=O)O)cc2)CC1 (configuration not stated),4,3,5,57*,-1
CCCc1nc2ccc(Cl)cn2c1Cc1ccc(C)cc1,6,11,2,21*,3
COc1ccc(C(=O)Nc2ccccc2C(=O)O)cc1Cl,0,1,1,3,-6
Cc1ccc(S(=O)(=O)NN2C(=O)/C(=C/c3cccnc3)SC2=S)cc1,0,-8,-1,-9,9
COC(=O)C[C@@H]1CC[C@H]2[C@@H](COc3ccc(NC(=O)Nc4cccc(F)c4)cc3C(=O)N2C)O1,-2,5,.,-3,4
N#Cc1c(NC(=O)/C=C/c2ccco2)sc2c1CCCC2,1,1,0,1,-9
CC(=O)c1cc(-c2csc(C=O)c2)c(=O)n2c1CCC2,-2,-2,.,0,-2
CCOc1ccc(/C=N/Nc2ccccn2)cc1OC,2,-2,-9,47*,3
COc1ccccc1CN1C[C@@H]2C[C@@H](c3ccc(C)cc3)N3CCC[C@@]23C1=O,-5,1,0,2,8
CC(=O)NS(=O)(=O)c1cccnc1Nc1cccc(Cl)c1C,-5,1,-1,1,-2
Cc1nnc(SCC(=O)NC(=O)NCc2ccco2)s1,4,-1,5,30*,-17

# Assay outcomes as filed in PubChem.
